# According to publication PMC7591087 (Drug Design, Development and Therapy, 2020):
# Read-outs that look alike come from different tables or passages of the source.
# What was measured:
# [1] = Steady-state pharmacokinetics; type: in vivo; details: human, plasma, oral
# Summary of the method: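 Crossover design in healthy males: 5 mg, 30 mg, or both test compounds orally once daily for 7 days, fasted, with 7-day washouts. A validated LC-MS/MS assay measured parent drugs and metabolites, and steady-state Tmax was taken directly from observed data. Analysis covered 34 completers.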
# [2] = Safety and tolerability assessment; type: in vivo, human
# Summary of the method: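 Healthy males in a randomized, open-label, six-sequence, three-period crossover took one test compound at 5 mg, another at 30 mg, or both together, orally once daily for 7 days with 150 mL water while fasted, with 7-day washouts. Investigators monitored vital signs, physical exam, clinical labs, 12-lead ECG and adverse events, coding events with MedDRA 19.0. Analysis covered 35 subjects dosed at least once.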
# [3] = repeated once-daily administrations in healthy subjects, NCT00961025; cited from earlier work
# CYP enzymes = details: in vitro studies; cited from earlier work
# [4] = once-daily oral administration; cited from earlier work
# CYP enzyme = details: in vivo; cited from earlier work
# [5] = number of subjects who reported ADRs (the number of ADRs), N=35
Tmax ([1]; 5 mg),Tmax [1],Tmax ([1]; 30 mg),SMILES,"ADR: Diarrhoea [2, 5]","ADR: Dyspepsia [2, 5]","ADR: Headache [2, 5]","ADR: Lip blister [2, 5]","ADR: Muscle twitching [2, 5]","ADR: Musculoskeletal stiffness [2, 5]","ADR: Oropharyngeal swelling [2, 5]","ADR: Vomiting [2, 5]",terminal half-life (t1/2) [3],time to reach a maximum plasma concentration (Tmax) [3],induction or inhibition of CYP enzymes (CYP enzymes),"number of AEs reported ([2]; all adverse events after each treatment, 35 subjects)","ADR: Amylase increased [2, 5]",Tmax [4],CYP enzyme induction or inhibition (CYP enzyme)
4.5 h,–,–,CC(C)(C)OC[C@@H]1C(=O)NCCN1C(=O)C[C@H](N)Cc1cc(F)c(F)cc1F [Evogliptin],1 (1),1 (1),1 (1),1 (1),1 (1),1 (1),1 (1),1 (1),33 to 39 h,4 to 5 h,does not induce or inhibit CYP enzymes,–,–,–,–
–,3 h,2 h,CCc1ccc(CCOc2ccc(CC3SC(=O)NC3=O)cc2)nc1 (stereo not drawn) [Pioglitazone],–,–,–,–,–,–,–,–,–,–,–,3 AEs,1 (1),about 2 hours,No clinically significant CYP enzyme induction or inhibition
